Reference: ChEMBL document CHEMBL1123812, “Pyrroloisoquinoline antidepressants. 2. In-depth exploration of structure-activity relationships” (J Med Chem, 1987)

What was measured:
[1] = target: Serotonin 2 (5-HT2) receptor (Rattus norvegicus, UniProt P30994+P08909+P14842); assay: Binding affinity towards 5-hydroxytryptamine 2 receptor; assay type: protein assay
Mus musculus [2] = organism: Mus musculus; assay: Antagonism of tetrabenazine (TBZ)-induced depression in mice measured for ptosis; assay type: functional; conditions: Mus musculus; read-out: ED50
Summary of the method: (§1)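 Nonfasted male Swiss Webster mice, 18–24 g, ten per dose level and in saline controls. Test compound given ip 30 min before tetrabenazine 32 mg/kg ip; dose expressed as free base. Motor activity and ptosis scored. Control response ≤90% corrected by Abbott's formula.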

Mus musculus [3] = organism: Mus musculus; assay: Antagonism of tetrabenazine (TBZ)-induced depression measured in mice by motor activity; assay type: functional; conditions: Mus musculus; read-out: ED50; summary of the method: as §1
[4] = target: Norepinephrine transporter (Rattus norvegicus, UniProt Q9WTR4); assay: Inhibition of uptake of tritiated norepinephrine (NE) in rat synaptosomes; assay type: subcellular, Brain
Chain of Norepinephrine transporter (Q9WTR4 whole entry): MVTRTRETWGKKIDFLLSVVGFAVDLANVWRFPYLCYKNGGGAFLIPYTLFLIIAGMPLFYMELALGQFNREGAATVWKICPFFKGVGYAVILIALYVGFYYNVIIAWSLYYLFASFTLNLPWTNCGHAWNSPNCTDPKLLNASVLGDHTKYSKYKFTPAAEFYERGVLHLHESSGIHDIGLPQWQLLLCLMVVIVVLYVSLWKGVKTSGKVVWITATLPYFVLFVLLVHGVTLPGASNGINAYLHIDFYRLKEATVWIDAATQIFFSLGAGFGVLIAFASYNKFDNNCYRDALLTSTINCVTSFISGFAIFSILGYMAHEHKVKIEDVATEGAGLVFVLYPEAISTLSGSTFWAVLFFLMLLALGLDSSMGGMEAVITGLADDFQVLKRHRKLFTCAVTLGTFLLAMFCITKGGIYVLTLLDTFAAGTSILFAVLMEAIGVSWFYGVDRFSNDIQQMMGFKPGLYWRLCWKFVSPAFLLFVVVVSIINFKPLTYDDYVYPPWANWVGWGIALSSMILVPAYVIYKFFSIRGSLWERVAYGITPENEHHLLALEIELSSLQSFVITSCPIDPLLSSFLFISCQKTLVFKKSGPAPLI

D(2) dopamine receptor = D(2) dopamine receptor (Rattus norvegicus, UniProt P61169); assay: Binding affinity towards Dopamine receptor D2
Chain of D(2) dopamine receptor (P61169 whole entry): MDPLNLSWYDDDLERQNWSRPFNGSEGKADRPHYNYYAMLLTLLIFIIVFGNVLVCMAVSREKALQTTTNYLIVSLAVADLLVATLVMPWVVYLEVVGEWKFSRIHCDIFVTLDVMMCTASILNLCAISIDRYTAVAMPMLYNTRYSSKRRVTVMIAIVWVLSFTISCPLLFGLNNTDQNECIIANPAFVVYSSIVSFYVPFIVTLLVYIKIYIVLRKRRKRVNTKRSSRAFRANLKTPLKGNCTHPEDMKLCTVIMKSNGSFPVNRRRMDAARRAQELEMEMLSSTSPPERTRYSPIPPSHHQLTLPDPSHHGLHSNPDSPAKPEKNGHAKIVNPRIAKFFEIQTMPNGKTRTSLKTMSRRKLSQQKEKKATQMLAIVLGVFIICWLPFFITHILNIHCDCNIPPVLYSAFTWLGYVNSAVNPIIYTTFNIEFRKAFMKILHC

[5] = target: T1, Adrenergic receptor alpha-1 (Rattus norvegicus, UniProt P15823+P23944+P43140); assay: Binding affinity towards alpha-1 adrenergic receptor; assay type: protein assay
T1 sequence (P15823 whole entry): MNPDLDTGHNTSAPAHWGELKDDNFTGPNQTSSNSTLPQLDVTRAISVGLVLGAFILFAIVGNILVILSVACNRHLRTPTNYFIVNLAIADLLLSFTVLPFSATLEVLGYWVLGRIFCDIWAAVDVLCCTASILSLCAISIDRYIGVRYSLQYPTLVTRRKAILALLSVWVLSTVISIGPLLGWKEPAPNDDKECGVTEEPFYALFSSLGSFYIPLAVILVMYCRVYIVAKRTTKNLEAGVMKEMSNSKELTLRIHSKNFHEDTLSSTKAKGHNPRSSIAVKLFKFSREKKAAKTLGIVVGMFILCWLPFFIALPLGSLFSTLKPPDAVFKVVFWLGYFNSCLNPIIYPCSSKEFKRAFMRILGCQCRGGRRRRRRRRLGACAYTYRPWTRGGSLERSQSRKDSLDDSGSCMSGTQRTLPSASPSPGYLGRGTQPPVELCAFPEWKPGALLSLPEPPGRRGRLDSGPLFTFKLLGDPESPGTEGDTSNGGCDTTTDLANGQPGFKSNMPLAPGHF
T1 sequence (P23944 whole entry): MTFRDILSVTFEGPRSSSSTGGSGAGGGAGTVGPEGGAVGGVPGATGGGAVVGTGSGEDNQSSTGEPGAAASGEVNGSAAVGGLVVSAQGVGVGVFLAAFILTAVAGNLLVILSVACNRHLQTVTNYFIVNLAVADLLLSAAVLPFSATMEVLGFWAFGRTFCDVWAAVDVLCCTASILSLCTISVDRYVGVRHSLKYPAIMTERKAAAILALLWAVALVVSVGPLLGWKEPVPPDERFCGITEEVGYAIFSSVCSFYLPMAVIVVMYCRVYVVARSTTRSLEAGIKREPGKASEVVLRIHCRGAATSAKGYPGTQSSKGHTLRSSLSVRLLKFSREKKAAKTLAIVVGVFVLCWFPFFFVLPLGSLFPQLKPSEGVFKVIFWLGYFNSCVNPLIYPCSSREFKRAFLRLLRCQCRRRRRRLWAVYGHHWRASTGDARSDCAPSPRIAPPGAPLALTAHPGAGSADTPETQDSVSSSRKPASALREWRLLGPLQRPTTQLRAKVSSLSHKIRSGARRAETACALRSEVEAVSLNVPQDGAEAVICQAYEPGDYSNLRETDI
T1 sequence (P43140 whole entry): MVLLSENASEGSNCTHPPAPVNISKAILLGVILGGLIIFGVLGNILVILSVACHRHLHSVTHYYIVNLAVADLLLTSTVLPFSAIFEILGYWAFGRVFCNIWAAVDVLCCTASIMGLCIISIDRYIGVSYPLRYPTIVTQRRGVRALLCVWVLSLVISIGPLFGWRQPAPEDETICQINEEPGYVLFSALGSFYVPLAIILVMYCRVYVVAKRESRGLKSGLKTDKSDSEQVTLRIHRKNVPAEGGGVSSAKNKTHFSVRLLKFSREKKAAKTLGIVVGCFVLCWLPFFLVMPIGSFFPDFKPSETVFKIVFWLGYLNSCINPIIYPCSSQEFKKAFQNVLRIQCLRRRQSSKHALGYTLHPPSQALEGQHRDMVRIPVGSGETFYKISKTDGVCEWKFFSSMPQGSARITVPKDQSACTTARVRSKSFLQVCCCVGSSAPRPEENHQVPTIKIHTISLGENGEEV

[6] = target: Sodium-dependent dopamine transporter (Rattus norvegicus, UniProt P23977); assay: Inhibition of the uptake of tritiated dopamine (DA) in rat synaptosomes; assay type: subcellular, Brain
Chain of Sodium-dependent dopamine transporter (P23977 whole entry): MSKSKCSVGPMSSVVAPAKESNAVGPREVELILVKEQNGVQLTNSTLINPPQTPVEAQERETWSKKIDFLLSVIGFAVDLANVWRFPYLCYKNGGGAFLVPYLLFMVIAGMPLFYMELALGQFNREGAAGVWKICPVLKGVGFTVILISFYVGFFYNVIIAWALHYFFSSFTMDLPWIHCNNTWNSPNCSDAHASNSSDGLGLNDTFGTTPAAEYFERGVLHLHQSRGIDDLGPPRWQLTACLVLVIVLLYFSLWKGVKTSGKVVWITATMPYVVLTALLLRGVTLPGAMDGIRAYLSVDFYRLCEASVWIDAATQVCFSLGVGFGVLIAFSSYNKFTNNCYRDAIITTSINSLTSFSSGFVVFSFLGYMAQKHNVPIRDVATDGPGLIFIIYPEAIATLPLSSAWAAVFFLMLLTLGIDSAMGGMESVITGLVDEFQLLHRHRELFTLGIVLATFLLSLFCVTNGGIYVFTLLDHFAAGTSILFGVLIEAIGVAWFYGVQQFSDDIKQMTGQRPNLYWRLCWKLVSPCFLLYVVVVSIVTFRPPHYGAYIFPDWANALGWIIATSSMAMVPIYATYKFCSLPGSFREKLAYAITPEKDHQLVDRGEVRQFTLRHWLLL

[7] = target: D(1A) dopamine receptor (Rattus norvegicus) (UniProt P18901); assay: Binding affinity towards Dopamine receptor D1 at 1.0 uM concentration
Chain of D(1A) dopamine receptor (Rattus norvegicus) (P18901 whole entry): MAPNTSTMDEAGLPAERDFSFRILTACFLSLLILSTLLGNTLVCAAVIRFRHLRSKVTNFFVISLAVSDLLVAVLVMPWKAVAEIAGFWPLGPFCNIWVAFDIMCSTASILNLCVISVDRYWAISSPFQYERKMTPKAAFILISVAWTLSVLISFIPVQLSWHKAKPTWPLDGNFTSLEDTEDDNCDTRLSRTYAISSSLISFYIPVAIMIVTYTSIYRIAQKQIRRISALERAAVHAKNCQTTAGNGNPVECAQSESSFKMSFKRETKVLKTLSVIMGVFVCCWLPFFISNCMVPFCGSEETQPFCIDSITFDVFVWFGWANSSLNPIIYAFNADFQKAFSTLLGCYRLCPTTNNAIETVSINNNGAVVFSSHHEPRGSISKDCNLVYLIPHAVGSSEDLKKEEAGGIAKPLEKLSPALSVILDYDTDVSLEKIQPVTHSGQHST
Summary of the method: (§2)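 Rat brain crude synaptic membranes in 20 mM NaHEPES pH 7.5. Ligands: α1 cortex […] 0.4 nM, nonspecific with (-)-NE 100 μM, 30 min at 25 °C. […] D2 striatum [3H]spiperone 0.05 nM with (+)-butaclamol 1 μM, 45 min at 37 °C. S1 cortex [3H]5-HT 1 nM plus glutathione and MgCl2, with 5-HT 10 μM, 20 min at 37 °C. […] Samples filtered on GF/B and counted.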

Mus musculus [8] = organism: Mus musculus; assay: Gross behavioral effects ascertained in mice; W indicates weak stimulant or depressant activity of little significance.; assay type: functional, organism-based
Summary of the method: (§3)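 Male Swiss Webster mice, 18–24 g, three per dose, given ip doses of 1, 3, 10, 30, 100 and 300 mg/kg. Observed for gross behavior and held for 4 days. Scored as weak (W), stimulant (S), depressant (D) or convulsant (C).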

[9] = target: Serotonin 2 (5-HT2) receptor (Rattus norvegicus) (UniProt P30994+P08909+P14842); assay: Binding affinity towards 5-hydroxytryptamine 2 receptor at 1.0 uM concentration; assay type: protein assay; summary of the method: as §2
Chain of Serotonin 2 (5-HT2) receptor (Rattus norvegicus) (P08909 whole entry, looked up): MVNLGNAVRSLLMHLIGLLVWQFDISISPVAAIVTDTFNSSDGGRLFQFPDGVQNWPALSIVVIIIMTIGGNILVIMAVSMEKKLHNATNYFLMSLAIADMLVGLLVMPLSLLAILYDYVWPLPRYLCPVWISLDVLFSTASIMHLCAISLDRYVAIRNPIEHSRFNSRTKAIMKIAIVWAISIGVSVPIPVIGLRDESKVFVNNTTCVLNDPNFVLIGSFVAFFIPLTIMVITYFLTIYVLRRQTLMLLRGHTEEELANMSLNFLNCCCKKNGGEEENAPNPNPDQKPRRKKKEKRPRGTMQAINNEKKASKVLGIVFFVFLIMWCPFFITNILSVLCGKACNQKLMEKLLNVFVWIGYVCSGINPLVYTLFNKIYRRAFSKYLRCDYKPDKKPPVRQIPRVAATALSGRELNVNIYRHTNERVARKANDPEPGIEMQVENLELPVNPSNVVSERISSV
Chain of Serotonin 2 (5-HT2) receptor (Rattus norvegicus) (P14842 whole entry, looked up): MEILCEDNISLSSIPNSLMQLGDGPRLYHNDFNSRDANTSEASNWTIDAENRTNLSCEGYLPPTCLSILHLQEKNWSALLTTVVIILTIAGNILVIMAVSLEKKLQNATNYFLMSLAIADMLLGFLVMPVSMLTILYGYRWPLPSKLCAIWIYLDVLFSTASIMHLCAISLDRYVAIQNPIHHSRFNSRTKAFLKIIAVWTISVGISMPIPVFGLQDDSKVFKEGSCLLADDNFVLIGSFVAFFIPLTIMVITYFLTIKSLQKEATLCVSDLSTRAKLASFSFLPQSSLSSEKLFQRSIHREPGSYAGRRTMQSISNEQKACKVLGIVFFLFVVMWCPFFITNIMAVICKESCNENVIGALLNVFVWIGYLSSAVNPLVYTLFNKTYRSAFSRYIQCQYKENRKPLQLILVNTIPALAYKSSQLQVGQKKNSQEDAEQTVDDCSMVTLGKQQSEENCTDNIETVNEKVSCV
Chain of Serotonin 2 (5-HT2) receptor (Rattus norvegicus) (P30994 whole entry, looked up): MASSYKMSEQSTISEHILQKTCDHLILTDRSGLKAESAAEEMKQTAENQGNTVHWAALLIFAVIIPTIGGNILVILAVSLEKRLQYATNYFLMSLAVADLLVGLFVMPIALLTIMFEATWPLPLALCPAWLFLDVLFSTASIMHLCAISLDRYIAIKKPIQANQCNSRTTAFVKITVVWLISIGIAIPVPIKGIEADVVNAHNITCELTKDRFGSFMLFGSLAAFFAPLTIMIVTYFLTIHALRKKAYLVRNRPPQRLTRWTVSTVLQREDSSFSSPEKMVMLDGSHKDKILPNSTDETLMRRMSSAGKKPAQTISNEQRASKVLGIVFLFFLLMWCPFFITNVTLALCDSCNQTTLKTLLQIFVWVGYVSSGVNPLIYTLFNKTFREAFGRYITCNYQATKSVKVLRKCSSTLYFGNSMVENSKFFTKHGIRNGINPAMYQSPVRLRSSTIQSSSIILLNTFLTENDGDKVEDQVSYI

[10] = target: D(2) dopamine receptor (Rattus norvegicus) (UniProt P61169); assay: Binding affinity towards dopamine receptor D2 at 1.0 uM concentration; summary of the method: as §2
Chain of D(2) dopamine receptor (Rattus norvegicus) (P61169 whole entry): as the sequence (P61169 whole entry) above

[11] = target: Serotonin 1 (5-HT1) receptor (Rattus norvegicus, UniProt P28564+P30940+P19327+P28565); assay: Binding affinity towards serotonin S1 receptor; assay type: protein assay; summary of the method: as §2
[12] = target: Adrenergic receptor alpha-1 (Rattus norvegicus) (UniProt P15823+P23944+P43140); assay: Binding affinity towards alpha-1 adrenergic receptor at 1.0 uM concentration; assay type: protein assay; summary of the method: as §2
[13] = target: Serotonin 1 (5-HT1) receptor (Rattus norvegicus) (UniProt P28564+P30940+P19327+P28565); assay: Binding affinity towards serotonin S1 receptor at 1.0 uM; assay type: protein assay; summary of the method: as §2
[14] = target: Norepinephrine transporter (Rattus norvegicus) (UniProt Q9WTR4); assay: Ability to inhibit the uptake of [3H]norepinephrine (NE) 0.1 uM concentration at rat brain synaptosomes; assay type: functional, subcellular
Chain of Norepinephrine transporter (Rattus norvegicus) (Q9WTR4 as listed by the source): as the sequence (Q9WTR4 whole entry) above
Summary of the method: (§4)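 Male Wistar rat brain synaptosomes (P2 fraction): hypothalamus for NE, striatum for DA, cerebral cortex for 5-HT. Buffer is Tris- or HEPES-buffered salt medium with glucose, ascorbate and nialamide, pH 7.4 at 37 °C. Preincubated 10 min at 37 °C with compound. Uptake started with [3H]NE 100–300 nM, [3H]DA 50–300 nM or [3H]5-HT 100–200 nM, incubated 3 min (DA) or 6–10 min (NE, 5-HT). Blanks held on ice. Filtered, counted by scintillation.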

[15] = target: Sodium-dependent dopamine transporter (Rattus norvegicus) (UniProt P23977); assay: Ability to inhibit the uptake of [3H]dopamine (DA) 0.1 uM concentration at rat brain synaptosomes; assay type: functional, subcellular; summary of the method: as §4
Chain of Sodium-dependent dopamine transporter (Rattus norvegicus) (P23977 whole entry): as the sequence (P23977 whole entry) above

[16] = target: Sodium-dependent serotonin transporter (Rattus norvegicus) (UniProt P31652); assay: Ability to inhibit the uptake of [3H]- serotonin(5-HT) 0.1 uM concentration at rat brain synaptosomes; assay type: functional, subcellular; summary of the method: as §4
Chain of Sodium-dependent serotonin transporter (Rattus norvegicus) (P31652 whole entry): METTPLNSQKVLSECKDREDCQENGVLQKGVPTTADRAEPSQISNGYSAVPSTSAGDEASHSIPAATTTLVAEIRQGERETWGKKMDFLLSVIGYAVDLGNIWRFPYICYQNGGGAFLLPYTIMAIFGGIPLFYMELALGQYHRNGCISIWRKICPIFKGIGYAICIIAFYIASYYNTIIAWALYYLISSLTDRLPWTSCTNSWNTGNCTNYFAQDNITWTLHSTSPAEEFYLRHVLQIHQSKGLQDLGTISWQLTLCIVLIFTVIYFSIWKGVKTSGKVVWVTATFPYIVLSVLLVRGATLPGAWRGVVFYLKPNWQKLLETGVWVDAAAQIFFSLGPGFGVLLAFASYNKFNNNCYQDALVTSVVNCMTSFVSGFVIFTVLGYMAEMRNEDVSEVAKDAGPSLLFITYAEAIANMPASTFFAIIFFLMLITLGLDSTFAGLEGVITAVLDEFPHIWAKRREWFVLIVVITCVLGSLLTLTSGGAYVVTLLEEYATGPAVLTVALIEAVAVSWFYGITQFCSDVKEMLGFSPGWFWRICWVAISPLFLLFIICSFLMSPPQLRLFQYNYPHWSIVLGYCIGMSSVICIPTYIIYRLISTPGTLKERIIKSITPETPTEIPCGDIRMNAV

Mus musculus [17] = organism: Mus musculus; assay: Gross behavioral effects ascertained in mice; S indicates significant stimulant properties.; assay type: functional, organism-based; summary of the method: as §3
[18] = target: Adrenergic receptor alpha-2 (Rattus norvegicus) (UniProt P22086+P19328+P22909); assay: Binding affinity towards alpha-2 adrenergic receptor at 1.0 uM concentration; assay type: protein assay
[19] = target: Muscarinic acetylcholine receptor (Rattus norvegicus) (UniProt P08482+P08483+P08485+P08911+P10980); assay: Binding affinity towards Muscarinic acetylcholine receptor at 1.0 uM concentration; assay type: protein assay

SMILES | Ki [1] [nM] | Ki [5] [nM] | inhibition [9] [%] | inhibition [10] [%] | inhibition [12] [%] | inhibition [13] [%] | ED50 (Mus musculus [2]) [mg/kg] | ED50 (Mus musculus [3]) [mg/kg] | behavior (Mus musculus [8]) | further results
FC(F)(F)c1cccc([C@@H]2CN3CCC[C@@H]3c3ccccc32)c1 (stereo in doubt; 37b) | 602 | 213 |  |  |  |  | 0.58 | 0.78 |  | Ki [4]: 0.95 nM; Ki (D(2) dopamine receptor): 2220 nM; Ki [6]: 54.3 nM
Fc1ccc([C@@H]2CN3CCC[C@@H]3c3ccccc32)cc1 |  |  |  |  |  |  | ~0.2 | ~0.2 | Partial stimulant | Ki [4]: 1.4 nM; inhibition [7]: 56%
c1ccc([C@@H]2CN3CCC[C@@H]3c3ccccc32)cc1 (stereo in doubt; (-)-7b) |  |  | 58 | 14 |  |  |  |  | Partial stimulant | 
Br.Clc1ccccc1[C@@H]1CN2CCC[C@@H]2c2ccccc21 (stereo in doubt; (-)-24b) |  | 620 |  |  |  |  |  |  |  | Ki [11]: 2700 nM; Ki [6]: 775 nM
CN1CCc2cc(Cl)c(O)cc2[C@@H](c2ccccc2)C1 [SCH-23390] | 13 |  |  | 53 | 65 | 75 |  |  |  | 
COc1ccccc1[C@@H]1CN2CCC[C@@H]2c2ccccc21 |  |  | 74 |  |  | 45 | ~0.3 | ~0.6 | Partial stimulant | 
Br.Clc1ccc([C@@H]2CN3CCC[C@@H]3c3ccccc32)cc1 |  |  | 59 | 35 | 61 |  | 0.34 | 0.55 |  | behavior (Mus musculus [17]): Stimulant; inhibition [18]: 35%; inhibition [19]: 0%

Continued, in another order:

Ki [1] [nM] | Ki [5] [nM] | inhibition [9] [%] | inhibition [10] [%] | inhibition [12] [%] | inhibition [13] [%] | SMILES | ED50 (Mus musculus [2]) [mg/kg] | ED50 (Mus musculus [3]) [mg/kg] | behavior (Mus musculus [8]) | further results
142 | 274 |  |  |  |  | CSc1ccc([C@@H]2CN3CCC[C@@H]3c3ccccc32)cc1 (stereo in doubt; (+)-48b) |  |  |  | Ki (D(2) dopamine receptor): 1030 nM
29 |  |  | 16 | 69 | 36 | Br.Nc1ccc([C@@H]2CN3CCC[C@H]3c3ccccc32)cc1 | 0.2 | 1 |  | inhibition [14]: 89%; inhibition [15]: 77%; inhibition [16]: 17%
